Measurements reported in ChEMBL document CHEMBL1129608, “Phosphodiester amidates of allenic nucleoside analogues: anti-HIV activity and possible mechanism of action” (J Med Chem, 1996).

What was measured:
ATH-8 cell line [1] = experiment: Compound was evaluated for the inhibition of replication and cytopathic effect of HIV-1 in ATH8 cells; format: functional, cell-based, Homo sapiens
Summary of the method: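 ATH8 (CD4+) cells, 2 × 10⁵, were exposed to HIV-1 LAI (500 TCID50) for 45 min and then cultured with compound. Total viable cells were counted on day 7. Percent protection was calculated as viable cells (infected plus drug minus infected alone) divided by (uninfected minus infected alone) × 100. Cytotoxicity was 100 × (1 − viable cells with drug / viable cells alone).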

L1210 = experiment: Compound was evaluated for the clonogenic assay with murine leukemia L1210 cells; format: functional; details: Mus musculus, read-out: ID50 (the source's name)
ATH-8 cell line [2] = experiment: Compound was evaluated for the cytotoxicity in ATH8 cells; details: Homo sapiens
[3] = Kinetic hydrolysis catalyzed by pig liver esterase at pH 9.8; format: ADME, Sus scrofa
[4] = Kinetic hydrolysis catalyzed by pig liver esterase at pH 7.4 and 37 degree C; format: ADME, Sus scrofa
Summary of the method: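 Substrate at 2.2 × 10⁻³ M in 0.02 M Na₂HPO₄, pH 7.4, with pig liver esterase (200 units per 1 mL), stirred at 37 °C. Aliquots were taken at set times and analysed by reverse-phase C18 HPLC (water–CH₃CN gradient) to follow loss of substrate and give the half-life.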

L1210 (Mus musculus) = experiment: Compound was evaluated for the inhibitory activity in a clonogenic assay with murine leukemia L1210 cells
[5] = Kinetic hydrolysis catalyzed by pig liver esterase at pH 1.2; format: ADME, Sus scrofa

half-life [3]	half-life [4]	EC50 (ATH-8 cell line [1]; ath-8)	half-life [5]	Structure (SMILES)	EC50 (ATH-8 cell line [1]; Homo sapiens, ATH-8)	IC50 (L1210)	IC50 (ATH-8 cell line [2])	ID50 (L1210 (Mus musculus))
				Nc1ncnc2c1ncn2C=C=CCO	14000 nM	150 µM	3000 nM	
151 min	510 min	880 nM	1460 min	COC(=O)C(C)NP(=O)(OCC=C=Cn1cnc2c(N)ncnc21)Oc1ccccc1 (stereo in doubt; 2a)				> 300 µM
		210 nM		COC(=O)C(C)NP(=O)(OCC=C=Cn1cnc2c(N)ncnc21)Oc1ccccc1 (stereo in doubt; 4a)				
